Measured values: the RNAGym collection of RNA variant scans (doi:10.1126/science.aae0568)
Variants at the floor of the assay were thinned out.

B1: tRNA (parent)
chain: GUUCCGUUGGCGUAAUGGUAACGCGUCUCCCUCCUAAGGAGAAGACUGCGGGUUCGAGUCCCGUACGGAACG

Variants of: B1
Assay: yeast fitness relative to wild type (ratio to wild type); higher = fitter; tRNA-Arg(CCU), competitive growth, 37 C, YPD
Method in brief: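 Changes in genotype frequencies gave Darwinian fitness relative to wild type. Frequencies were read by 100-nucleotide paired-end sequencing of gene amplicons before and after pooled Saccharomyces cerevisiae strains, carrying tRNA-Arg(CCU) gene variants at the native locus, were competed in YPD at 37°C for 24 hours in six replicates. A genotype was kept only with ≥ 100 starting reads, and estimates < 0.5 were set to 0.5.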

Row | Variant | yeast fitness
1 | C24U U54C | 0.812
2 | C24U U59A | 0.875
3 | C24U U59A C60G | 0.754
4 | C24U U59C A69C | 0.618
5 | G25A A36U | 0.564
6 | G25A A36U A45C U54A | ≤ 0.5
7 | G25A A37C C61U | 0.572
8 | G25A A37C G51C A57G | ≤ 0.5
9 | G25A A37C G68U | 0.702
10 | G25A A37U A40C | 0.68
11 | G25A A37U U47G G56C | 0.601
12 | G25A A37U U54A | ≤ 0.5
13 | G25A A40C | 0.839
14 | G25A A40C A65C | 0.739
15 | G25A A40C C46U | 0.978
16 | G25A A40C C55G C61A | ≤ 0.5
17 | G25A A40U | 0.924
18 | G25A A40U A45G C60A | ≤ 0.5
19 | G25A A40U U54C | 0.565
20 | G25A A42C | 0.868
21 | G25A A42U A65C G67U | ≤ 0.5
22 | G25A A43C A70C | 0.824
23 | G25A A43C C60A | 0.544
24 | G25A A43C G63C G67A | ≤ 0.5

Row | Variant | yeast fitness
25 | G25A A43G A45U C46U | ≤ 0.5
26 | G25A A43G G48C | 0.573
27 | G25A A45C C66U G67C | 0.608
28 | G25A A45C U53C C55U G56C C61A C66U | 0.564
29 | G25A A45G C46U | 0.731
30 | G25A A45G G52A U54A | ≤ 0.5
31 | G25A A45U | 0.803
32 | G25A A45U A57U | ≤ 0.5
33 | G25A A45U C62A | 0.54
34 | G25A A45U U54C G58C | 0.596
35 | G25A A57C | 0.697
36 | G25A A57G | 1.08
37 | G25A A57U | 0.772
38 | G25A A65C | 1.01
39 | G25A A65G | 0.956
40 | G25A A65U G68C | 0.657
41 | G25A A69U | 1.04
42 | G25A A70G | 1.04
43 | G25A A70U | 1.01
44 | G25A C27G A45U C55A | ≤ 0.5
45 | G25A C27G C60A | ≤ 0.5
46 | G25A C27U | 0.901
47 | G25A C27U A69C | 0.73
48 | G25A C27U C34G | 0.748

Row | Variant | yeast fitness
49 | G25A C29A A42G | ≤ 0.5
50 | G25A C29A C55A | 0.625
51 | G25A C29A G38A | ≤ 0.5
52 | G25A C29G | 0.721
53 | G25A C29G A43C C61A A69U | ≤ 0.5
54 | G25A C29G U54G C61G | ≤ 0.5
55 | G25A C29U | 0.997
56 | G25A C29U C66U | 0.747
57 | G25A C30A G67U | 0.776
58 | G25A C30G C49U | 0.594
59 | G25A C30G G58C C66A | ≤ 0.5
60 | G25A C30G U59C C66A | ≤ 0.5
61 | G25A C31A | 0.671
62 | G25A C31A A45C G50A | 0.536
63 | G25A C31G | 0.906
64 | G25A C31G A45U | 0.612
65 | G25A C31G C55G | ≤ 0.5
66 | G25A C31U | 0.923
67 | G25A C31U A43C A57C | ≤ 0.5
68 | G25A C31U G38C C62U | 0.697
69 | G25A C31U G38C G48A | 0.651
70 | G25A C31U G41U | 0.739
71 | G25A C33A A40G A70C | ≤ 0.5
72 | G25A C33G A57G G58A U59C A65U | ≤ 0.5

Row | Variant | yeast fitness
73 | G25A C33U | 0.655
74 | G25A C34A | 0.77
75 | G25A C34G C46U U54A | ≤ 0.5
76 | G25A C34G G50C C62A | ≤ 0.5
77 | G25A C34U | 0.574
78 | G25A C34U A43U | ≤ 0.5
79 | G25A C34U A65U | 0.671
80 | G25A C46A | 0.876
81 | G25A C46A G52C G68A | ≤ 0.5
82 | G25A C46G A65U | 0.788
83 | G25A C46U A57G | 0.676
84 | G25A C46U G50C | 0.556
85 | G25A C49A | 0.691
86 | G25A C49U A70C | 0.845
87 | G25A C49U C55U | 0.683
88 | G25A C49U U59G | 0.54
89 | G25A C55A | 0.725
90 | G25A C55G U59A G63A | ≤ 0.5
91 | G25A C55U | 0.84
92 | G25A C60A A69G | ≤ 0.5
93 | G25A C60A C66U | ≤ 0.5
94 | G25A C60G G63C | 0.548
95 | G25A C60U | 0.808
96 | G25A C61U G63C | 0.528

Row | Variant | yeast fitness
97 | G25A C62A A65C | 0.517
98 | G25A C62U G68A | 0.641
99 | G25A G38C A42C | ≤ 0.5
100 | G25A G38C G48A C60U | ≤ 0.5
101 | G25A G39C A57C | ≤ 0.5
102 | G25A G41A A70U | 0.713
103 | G25A G41A C49U A69U | 0.574
104 | G25A G41A C61A A65U | ≤ 0.5
105 | G25A G41A G51C C60U | ≤ 0.5
106 | G25A G41A G56A | 0.871
107 | G25A G41A G67A | 0.59
108 | G25A G41C G58A | 0.975
109 | G25A G44C | 1.04
110 | G25A G44C G52A C62G A69G | ≤ 0.5
111 | G25A G48A | 0.981
112 | G25A G48C C62A | 0.611
113 | G25A G50A C66U | 0.629
114 | G25A G50C U54C | 0.627
115 | G25A G51C | 0.575
116 | G25A G52A | 0.572
117 | G25A G52U | 0.627
118 | G25A G52U U54C | ≤ 0.5
119 | G25A G67A | 0.875
120 | G25A G68A | 1.02

Row | Variant | yeast fitness
121 | G25A U26A C31U G38A A42G A43U G67C | 0.613
122 | G25A U26C | 0.947
123 | G25A U26G | 0.805
124 | G25A U28A A43U | 0.835
125 | G25A U32A | 0.744
126 | G25A U32A C46U A57U | 0.609
127 | G25A U32A U53A | ≤ 0.5
128 | G25A U32A U53A A70C | ≤ 0.5
129 | G25A U32A U54G G56A | ≤ 0.5
130 | G25A U32C G41A | 0.546
131 | G25A U47C C60U | 0.587
132 | G25A U47C G56C C60U A70U | ≤ 0.5
133 | G25A U47G C49A | 0.548
134 | G25A U53A | 0.741
135 | G25A U53C | 0.819
136 | G25A U54A C66A | ≤ 0.5
137 | G25A U59A | 1.06
138 | G25C A37U G48A C61U | ≤ 0.5
139 | G25C A40C C49U | 0.76
140 | G25C A40G C61G G63A A69U | ≤ 0.5
141 | G25C A40G U47A A57C G63A | ≤ 0.5
142 | G25C A42C C61U | ≤ 0.5
143 | G25C A42U | 0.869
144 | G25C A42U A43G U53C A65G | ≤ 0.5

Row | Variant | yeast fitness
145 | G25C A43C C49U | 0.632
146 | G25C A43U A45G | 0.518
147 | G25C A43U G50A | 0.704
148 | G25C A45C A70C | 0.677
149 | G25C A45G G50A C62G | ≤ 0.5
150 | G25C A57G | 0.892
151 | G25C A65G | 1
152 | G25C A69U | 0.929
153 | G25C C27A C30G | ≤ 0.5
154 | G25C C27A C66U | ≤ 0.5
155 | G25C C27G | 0.553
156 | G25C C27G C46G C55A | ≤ 0.5
157 | G25C C27G U47C | ≤ 0.5
158 | G25C C29A A65U | 0.558
159 | G25C C29A G52A C66U | ≤ 0.5
160 | G25C C29A U32A A65U | ≤ 0.5
161 | G25C C29G | 0.703
162 | G25C C29G A40U | ≤ 0.5
163 | G25C C29G A43C | ≤ 0.5
164 | G25C C29G A43G | ≤ 0.5
165 | G25C C29G A43G C49G | 0.647
166 | G25C C29G C30U C49G | 0.61
167 | G25C C29G U32G A43U G50A | ≤ 0.5
